ChEMBL document CHEMBL3621164, “Discovery of Triazole CYP11B2 Inhibitors with in Vivo Activity in Rhesus Monkeys” (ACS Med Chem Lett, 2015)
pIC50: −log10 of the molar value.

Assays:
Rhesus monkey [1] = experiment: Decrease in aldosterone level in rhesus monkey plasma at 0.3 mg/kg, iv by LC/MS method; format: functional; conditions: Macaca mulatta
Procedure, shortened: (§1)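 Plasma aldosterone and 11-deoxycortisol quantified by LC–MS at time points up to 180 min postdose; AUCs over that period calculated and compared with baseline.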

Rhesus monkey [2] = experiment: Decrease in aldosterone level in rhesus monkey plasma at 0.1 mg/kg, iv by LC/MS method; format: functional; conditions: Macaca mulatta; procedure, shortened: as §1
Plasma [3] = experiment: Free plasma concentration in rhesus monkey at 0.1 mg/kg, iv measured 90 mins post dose by LC/MS method; format: ADME, organism-based, Macaca mulatta; conditions: in vivo, 1.5 h
Procedure, shortened: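 Anesthetized rhesus monkeys dosed i.v.; plasma drug concentration measured 90 min postdose. Free (unbound) concentration calculated from total plasma level using the free fraction determined in rhesus plasma.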

Plasma [4] = experiment: Plasma protein binding in rhesus monkey; format: ADME, cell-free, Macaca mulatta
Plasma [5] = experiment: Fraction unbound in iv dosed rhesus monkey plasma measured 90 mins post dose by LC/MS method; format: ADME, organism-based, Macaca mulatta; conditions: in vivo, 1.5 h
Cytochrome P450 3A4 = Cytochrome P450 3A4 (Homo sapiens, UniProt P08684); experiment: Inhibition of human CYP3A4; format: ADME
Sequence of Cytochrome P450 3A4 (P08684 whole entry): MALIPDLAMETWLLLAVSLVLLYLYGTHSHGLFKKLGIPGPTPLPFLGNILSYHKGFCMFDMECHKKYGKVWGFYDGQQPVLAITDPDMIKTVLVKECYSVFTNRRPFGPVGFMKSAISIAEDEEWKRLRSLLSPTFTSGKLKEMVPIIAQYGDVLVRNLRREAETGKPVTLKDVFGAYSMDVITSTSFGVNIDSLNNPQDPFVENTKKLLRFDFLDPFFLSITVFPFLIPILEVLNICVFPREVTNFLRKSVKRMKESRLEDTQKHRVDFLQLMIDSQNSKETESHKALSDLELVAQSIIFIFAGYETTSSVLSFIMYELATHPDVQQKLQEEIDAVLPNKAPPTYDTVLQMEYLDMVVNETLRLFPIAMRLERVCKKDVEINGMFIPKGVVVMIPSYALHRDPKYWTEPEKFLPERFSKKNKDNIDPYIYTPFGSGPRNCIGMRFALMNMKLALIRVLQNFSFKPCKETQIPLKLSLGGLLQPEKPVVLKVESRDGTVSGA

Aromatase = molecular target: T1, Aromatase (Homo sapiens, UniProt P11511); experiment: Inhibition of human CYP19
T1 sequence (P11511 whole entry): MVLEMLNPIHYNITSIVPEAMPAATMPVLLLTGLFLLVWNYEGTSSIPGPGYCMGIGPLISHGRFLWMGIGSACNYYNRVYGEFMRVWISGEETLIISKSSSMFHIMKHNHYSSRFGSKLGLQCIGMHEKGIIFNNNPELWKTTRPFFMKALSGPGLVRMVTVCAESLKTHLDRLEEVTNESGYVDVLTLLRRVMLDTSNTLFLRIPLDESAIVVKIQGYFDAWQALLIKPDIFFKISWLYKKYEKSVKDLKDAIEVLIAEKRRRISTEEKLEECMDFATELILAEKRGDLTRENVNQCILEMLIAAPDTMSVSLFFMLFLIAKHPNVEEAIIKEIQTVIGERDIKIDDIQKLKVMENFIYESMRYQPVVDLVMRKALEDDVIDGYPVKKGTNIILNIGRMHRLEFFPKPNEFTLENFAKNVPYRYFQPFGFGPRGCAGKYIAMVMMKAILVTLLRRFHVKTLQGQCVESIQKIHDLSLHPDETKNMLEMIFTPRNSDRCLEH

[6] = Inhibition of rhesus monkey CYP11B1; set-up: species or system Macaca mulatta
[7] = Plasma clearance in rhesus monkey at 2 mg/kg administered through gavage by LC-MS/MS method; format: ADME, organism-based, Macaca mulatta; conditions: po
[8] = molecular target: T2, Cytochrome P450 11B1, mitochondrial (Homo sapiens, UniProt P15538); experiment: Inhibition of human CYP11B1 expressed in V79 cells assessed as cortisol level after 3 hrs by HTRF assay in presence of 250 nM 11-deoxycortisol; format: cell-based
T2 sequence (P15538 whole entry): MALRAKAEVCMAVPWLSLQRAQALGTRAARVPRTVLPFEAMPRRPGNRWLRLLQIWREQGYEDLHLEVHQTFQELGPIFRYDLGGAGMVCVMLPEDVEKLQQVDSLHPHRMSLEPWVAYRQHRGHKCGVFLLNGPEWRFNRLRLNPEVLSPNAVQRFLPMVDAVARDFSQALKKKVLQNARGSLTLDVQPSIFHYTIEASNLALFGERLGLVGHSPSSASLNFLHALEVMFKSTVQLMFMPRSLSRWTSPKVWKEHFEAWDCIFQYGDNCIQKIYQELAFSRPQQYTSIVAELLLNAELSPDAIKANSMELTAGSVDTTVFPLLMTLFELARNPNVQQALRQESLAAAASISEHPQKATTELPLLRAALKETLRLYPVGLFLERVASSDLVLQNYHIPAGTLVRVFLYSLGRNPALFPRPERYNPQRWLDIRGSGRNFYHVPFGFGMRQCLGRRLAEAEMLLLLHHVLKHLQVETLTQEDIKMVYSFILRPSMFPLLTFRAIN

[9] = molecular target: T3, Steroid 17-alpha-hydroxylase/17,20 lyase (Homo sapiens, UniProt P05093); experiment: Inhibition of human CYP17 expressed in COS7 cells assessed as DHEA level after 3 hrs by EIA assay in presence of 360 nM 17-hydroxypregnenolone; format: cell-based, COS-7
T3 sequence (P05093 whole entry): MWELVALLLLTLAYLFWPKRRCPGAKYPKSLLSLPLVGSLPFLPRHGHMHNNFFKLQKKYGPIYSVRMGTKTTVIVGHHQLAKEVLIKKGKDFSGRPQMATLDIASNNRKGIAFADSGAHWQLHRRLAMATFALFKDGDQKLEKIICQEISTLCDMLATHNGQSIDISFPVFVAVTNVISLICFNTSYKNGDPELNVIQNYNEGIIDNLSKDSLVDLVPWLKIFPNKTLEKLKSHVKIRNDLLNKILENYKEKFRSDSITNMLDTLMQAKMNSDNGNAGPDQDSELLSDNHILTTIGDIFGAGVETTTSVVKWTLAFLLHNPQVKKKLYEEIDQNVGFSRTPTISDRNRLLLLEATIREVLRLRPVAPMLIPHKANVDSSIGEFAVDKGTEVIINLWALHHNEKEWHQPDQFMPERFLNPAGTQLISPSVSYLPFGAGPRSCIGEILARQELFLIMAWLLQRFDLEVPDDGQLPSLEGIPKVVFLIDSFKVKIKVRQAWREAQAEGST

[10] = molecular target: T4, Cytochrome P450 11B2, mitochondrial (Homo sapiens, UniProt P19099); experiment: Inhibition of human CYP11B2 expressed in V79 cells assessed as aldosterone level after 3 hrs by HTRF assay in presence of 125 nM 11-deoxycorticosterone; format: cell-based
T4 sequence (P19099 whole entry): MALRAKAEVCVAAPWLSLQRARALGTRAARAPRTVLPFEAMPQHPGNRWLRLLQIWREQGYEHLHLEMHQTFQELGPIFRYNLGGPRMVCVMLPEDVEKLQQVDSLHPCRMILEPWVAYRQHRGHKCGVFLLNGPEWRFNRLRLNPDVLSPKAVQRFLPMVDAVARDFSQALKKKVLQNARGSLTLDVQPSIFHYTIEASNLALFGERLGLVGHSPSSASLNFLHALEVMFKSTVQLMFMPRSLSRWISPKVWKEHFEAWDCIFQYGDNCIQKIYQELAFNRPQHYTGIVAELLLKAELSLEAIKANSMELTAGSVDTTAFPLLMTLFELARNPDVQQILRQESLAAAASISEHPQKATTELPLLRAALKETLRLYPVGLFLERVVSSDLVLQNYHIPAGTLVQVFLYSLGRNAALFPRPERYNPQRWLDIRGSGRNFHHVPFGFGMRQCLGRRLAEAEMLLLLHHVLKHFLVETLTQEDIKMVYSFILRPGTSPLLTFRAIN

Rattus norvegicus = experiment: Dose normalized AUC in Sprague-Dawley rat at 2 mg/kg, po administered through gavage; format: ADME, organism-based; conditions: in vivo
Homo sapiens = species on record: Homo sapiens; experiment: Selectivity index, ratio IC50 for human CYP11B1 to IC50 for human CYP11B2
Procedure, shortened: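 Ratio of human CYP11B1 IC50 to human CYP11B2 IC50; each IC50 calculated from n ≥ 2 determinations.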

Rhesus monkey [11] = experiment: Decrease in aldosterone level in rhesus monkey plasma at 1 mg/kg, iv by LC/MS method; format: functional; conditions: Macaca mulatta; procedure, shortened: as §1
[12] = Intrinsic clearance in Sprague-Dawley rat liver microsomes by LC/MS method; format: ADME; conditions: read-out: CLH

Cp(f) (Plasma [3]): 19 nM | PPB (Plasma [4]): 31% | Fu (Plasma [5]): 31% | pIC50 (Cytochrome P450 3A4): < 4.30 | pIC50 (Aromatase): < 4.52 | pIC50 [6]: 5.46 | CL/F [7]: 3 mL/min/kg | pIC50 [8]: 5.36 | pIC50 [9]: < 5.00 | pIC50 [10]: 7.19 | AUC/dose (Rattus norvegicus): 1.88 µM·kg·h/mg | Ratio IC50 (Homo sapiens): 69 | CLint scaled [12]: < 20 mL/min/kg
Structure (SMILES): Cc1nnc2n1-c1ccc(-c3cncc([C@](C)(O)C(F)(F)F)c3)cc1CC2
inhibition in vivo at 0.3 mg/kg (Rhesus monkey [1]): 71% | inhibition in vivo at 0.1 mg/kg (Rhesus monkey [2]): 48% | inhibition in vivo at 1 mg/kg (Rhesus monkey [11]): 98%
